Measured values: ChEMBL document CHEMBL5576140, “Computational Design of Pore-Forming Peptides with Potent Antimicrobial and Anticancer Activities” (J Med Chem, 2024)

Test system: Staphylococcus aureus
Experiment: Antimicrobial activity against Staphylococcus aureus NE1740 harboring single transposon insertion mutation in staphopain A at 30 uM incubated for 18 hrs relative to control
Type: functional
Summary of the method: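 CA-MRSA USA300 LAC derivative JE2 and single transposon insertion mutants derived from JE2, each lacking an extracellular protease gene, were exposed to peptides up to 30 μM. The read-out was percent growth inhibition. Peptides were dissolved in PBS, and tests were run in triplicate.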

H-KKKKLKKILKKLFQFINQLDNQLQDIKQNK-NH2
inhibition at 30 µM: < 45%
